# Sampled rows, rich in hits. Any-hit rate of the full collection: about 2.4%.
# PfG6PD inh: PfG6PD (Plasmodium falciparum) enzyme inhibition | PfGluPho enzyme, NADPH resazurin-diaphorase fluorescence | inhibition, % at 20 µM | 350,000 compounds, 0.78% hits;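 active means inhibition reaching at least a set limit at 20 µM in the primary screen, cut at about 59% in these data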;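 further: 0% = DMSO wells with substrate and 100% = DMSO wells lacking glucose-6-phosphate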
# HKDC1 inh: blocks human hexokinase HKDC1 activity; Q2TB90; AID 493160; inhibition, % at 20 µM; 340,000 compounds, 0.16% hits; recombinant HKDC1, G6PDH/diaphorase resazurin coupled fluorescence;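 active means inhibition above about 35% when tested at 20 µM, limit read from the data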;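 further: plate controls were DMSO wells with enzyme for no effect and DMSO wells lacking enzyme for full effect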
#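 Assay system: recombinant HKDC1 hexokinase; detection: coupled resazurin fluorescence, excitation 525 nm, emission 613 nm; benchmarks: DMSO-plus-enzyme-mix negative control, buffer-substituted positive control; compound dosing: single 20 µM dose; schedule: 90 min at room temperature in dark; also added: glucose plus 1 mM ATP as hexokinase substrates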
# A3A deaminase: inhibitors of human APOBEC3A DNA deaminase; recombinant A3A, FAM/TAMRA ssDNA deamination fluorescence; 330,000 compounds, 0.41% hits; P31941; inhibition, % at 20 µM; AID 493011;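 active means at least 40% inhibition at 20 µM here, with at most 30% in a related deaminase screen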;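 further: plate controls were A3A with DMSO for no effect and wells lacking A3A enzyme for full effect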
# SUMO HTRF inh: SUMOylation inhibition | HTRF SUMOylation assay, SAE1/SAE2 + UBC9, in vitro | inhibition, % at 35 µM | 290,000 compounds, 0.36% hits | AID 2006; in the data active means inhibition above about 50%, passing the limit was not always enough
# M18AAP inhibitor: PfM18AAP enzyme inhibition; recombinant PfM18AAP, H-Glu-NHMec fluorogenic cleavage; inhibition, % at 7.35 µM; 290,000 compounds, 1.2% hits; AID 1822;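 active means inhibition above the campaign mean inhibition over all tested compounds plus 3 SD, cut at about 28% in these data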;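 further: 0% = plate median of test compound wells and 100% = 2 mM ZnCl2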
# APOBEC3G inh: blocks human APOBEC3G single-stranded DNA deamination; Q9HC16; recombinant A3G, ssDNA deamination FAM/TAMRA fluorescence; inhibition, % at 20 µM; 330,000 compounds, 0.28% hits; AID 493012;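 active means inhibition of at least 40% at 20 µM, with no more than 30% in the related APOBEC3A deaminase screen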;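 further: plate controls were DMSO wells with A3G for no effect and wells lacking A3G enzyme for full effect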
# A3A conf: APOBEC3A (human) deaminase inhibition, confirmed | shares compounds with A3A deaminase | recombinant A3A, ssDNA deaminase UDG fluorescence assay | inhibition, % at 20 µM | 1,400 compounds, 63% hits | AID 493151;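 active means inhibition reaching a set limit, 80% of the first screen's cutoff, at 20 µM in any replicate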;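 further: plate controls were DMSO wells with A3A for no effect and wells lacking A3A enzyme for full effect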
# UDG ctr A3A: UDG inhibition in APOBEC3A counter-screen. shares compounds with A3A deaminase. UDG counterscreen, FAM/TAMRA uracil oligo fluorescence. 1,000 tested, under 10 active. inhibition, % at 20 µM. AID 504714; call rule not given here
# Active calls of the source: *; . = not tested or not shown.
SMILES,PfG6PD inh,HKDC1 inh,A3A deaminase,SUMO HTRF inh,M18AAP inhibitor,APOBEC3G inh,A3A conf,UDG ctr A3A
COc1ccc([N+](=O)[O-])cc1CSc1ccccn1,-11,1,52*,6,2,7,46*,2
Cc1ccc(OCC(=O)Nc2ccc(S(=O)(=O)N(C)C3CCN(C)CC3)cc2)c(C)c1,15,-4,43*,-11,-4,16,55*,-3
COc1cc(/C=C/c2cccc[n+]2C)ccc1OCC(=O)Nc1ccccc1,7,-8,73*,19,-10,22,79*,3
Nc1ccc2nc(SCC(=O)Nc3ccc(N4CCOCC4)c(Cl)c3)sc2c1,46,10,41*,-6,5,13,55*,-2
Cc1cccc(NC(=O)CNC(=O)N2CC(=O)Nc3ccccc32)c1C,-21,-3,-6,3,-8,-8,.,.
C/C(N)=C(/C#N)C(=O)COC(=O)c1ccccc1O,-7,8,4,8,4,0,.,.
Cn1c(SCC(=O)N2CCOCC2)nnc1-c1cccc(NC(=O)c2ccccc2)c1,8,-4,64*,-4,-7,20,66*,-2
NS(=O)(=O)c1ccc(CCNC(=O)C2Cc3ccccc3CN2C(=O)c2ccco2)cc1 (stereo unspecified),-8,-1,0,-4,-12,0,.,.
O=C(CCNS(=O)(=O)c1cccc2nonc12)NC1CCCCC1,-1,10,-1,8,1,-2,.,.
COc1ccc(NC(=O)/C(C#N)=C/c2ccc(Br)o2)cc1,-3,-11,67*,1,-2,27,58*,.
O=C(O)c1cccc(-n2cccc2/C=C2/NC(=O)N(Cc3ccccc3F)C2=O)c1,2,-1,62*,21,6,11,62*,-1
CN=c1scc(-c2cccs2)n1/N=C/c1ccccc1O,6,4,2,-11,6,-3,.,.
CC(=O)Nc1ccc(-c2ccccc2)s1,-10,-8,45*,14,-9,17,45*,0
O=C(Nc1ccccc1)c1cc2ccccc2c(=O)s1,29,-5,-4,23,4,-9,.,.
c1ccc(C2NCCc3ccccc32)cc1 (stereo unspecified),-18,-7,2,12,-5,-4,.,.
CCOc1ccccc1NC(=S)N1CCN(c2ccc(OC)cc2)CC1,3,-5,83*,-6,-3,-4,-9,-3
Cc1ccc(-n2c(C)cc(/C=N/NC(N)=S)c2C)cc1,25,6,-3,-32,7,-8,.,.
COc1ccc([C@H]2Cc3cccc(O)c3C(=O)O2)cc1O,22,-5,-1,.,.,-8,.,.
CN(CC(=O)Nc1ccccc1Br)C(=O)c1cc([N+](=O)[O-])ccc1N1CCOCC1,-15,2,42*,.,.,7,-1,.
Cc1ccccc1C(=O)Nc1sc2c(c1C(=O)O)CCC2,8,-8,-3,8,3,-8,.,.
Cc1noc(C)c1CSCC(=O)Nc1ccc(OC(F)F)c(Cl)c1,16,-2,-5,.,.,-8,.,.
Cc1ccc(SC(C)C(=O)NCc2ccncc2)cc1 (stereo unspecified),16,-9,50*,8,0,7,18,.
COc1ccc(NC(=O)c2ccc(Br)o2)cc1,20,-7,-1,2,0,-7,.,.
Cc1ccc(OCC(=O)NCCN2CCOCC2)cc1C,-10,-10,0,-13,0,-5,.,.
COc1ccc(NC(=O)CN2C(=O)S/C(=C/c3cccn3-c3ccc(C(=O)O)cc3)C2=O)cc1,.,.,63*,.,5,25,57*,.
SMILES,PfG6PD inh,HKDC1 inh,A3A deaminase,SUMO HTRF inh,M18AAP inhibitor,APOBEC3G inh,A3A conf,UDG ctr A3A
Cc1cc2c(cc1C)[n+](C)cn2CC(O)COCc1ccccc1 (stereo unspecified),-5,-4,41*,20,-1,8,25,.
O=C(c1cccc([N+](=O)[O-])c1)N1CCN(S(=O)(=O)N2CCCCC2)CC1,1,-3,2,4,1,-3,.,.
Cc1cccc(NC(=S)NCc2ccccn2)c1,-3,1,-3,17,4,-4,.,.
CCc1noc(C)c1C(=O)N1CCN(S(=O)(=O)c2ccc(C(C)=O)cc2)CC1,1,-5,40*,.,.,1,-2,.
Cc1nc2c3ccccc3nc(NNC(=O)CCC(=O)N3CCN(c4ccccc4)CC3)n2n1,0,-5,-2,-6,2,3,.,.
Cc1ccc(C)c(CSc2nc3[nH]ncc3c(=O)[nH]2)c1,-10,1,1,-4,8,-1,.,.
COc1ccc(NC(=O)COc2ccc(/C=C/c3cc[n+](C)cc3)cc2OC)cc1,13,0,52*,42,0,7,76*,3
CCC(C)N(C(=O)COc1ccc(Cl)c2cccnc12)C1CCS(=O)(=O)C1 (stereo unspecified),13,4,62*,.,.,29,25,.
CCn1c(/C=C/N(C(C)=O)c2ccccc2)[n+](CC)c2ccc(Cl)cc21,1,-18,63*,2,5,29,64*,0
COc1ccccc1/C=C1\SC(=S)N(Nc2nc(C)cc(C)n2)C1=O,-4,-4,5,-12,19,-1,.,.
CCN(CC)C(=O)c1ccc(/C=C/c2c[nH]c3ccccc23)[n+](C)c1,23,-10,42*,-12,7,13,68*,4
CC1(C)CC(N2CCN(c3ccccc3)CC2)=CC(=[N+]2CCCC2)C1,-2,6,44*,-1,-4,18,66*,-5
CCOC(=O)C(Cc1ccc(NC(=O)/C(=C/c2ccccc2)NC(=O)c2ccccc2)cc1)N1C(=O)c2ccccc2C1=O (stereo unspecified),-12,-5,4,13,2,-2,.,.
COc1ccc(CN(C)C(=O)CCCNC(=O)c2ccc(Cl)cc2)cc1,-9,-4,46*,-2,2,7,31,.
O=C(c1cc2cc([N+](=O)[O-])ccc2oc1=O)n1cccn1,2,2,59*,-12,2,21,39*,.
CN1/C(=C\C(=O)c2cccs2)C(C)(C)c2ccccc21,59,-3,2,1,4,-1,.,.
COc1ccc(C(CC(=O)NCc2ccco2)c2ccc(F)cc2)cc1 (stereo unspecified),-16,-1,0,-22,-7,-4,.,.

# Assay outcomes deposited in PubChem BioAssay by several laboratories.
